From ChEMBL document CHEMBL1949555, “Piperazine-2,3-dicarboxylic acid derivatives as dual antagonists of NMDA and GluK1-containing kainate receptors” (J Med Chem, 2012)

Experiments:
[1] = target: Ionotropic glutamate receptor NMDA 1/2D (Rattus norvegicus, UniProt P35439+Q62645); assay: Antagonist activity rat recombinant GluN1/GluN2D receptor expressed in Xenopus laevis oocytes assessed as inhibition of glutamate-induced response by two-electrode voltage-clamp electrophysiology assay; assay type: functional, cell-based, Oocyte; details: read-out: Ki(app)
[2] = target: Glutamate receptor ionotropic, kainate 1 (Homo sapiens, UniProt P39086); assay: Antagonist activity at human recombinant GluK1 receptor expressed in human HEK293 cells assessed as inhibition of glutamate-stimulated calcium influx by fluorescence assay; assay type: functional, cell-based
Outline: (§1)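 HEK293 lines stably expressing homomeric human GluK1(Q) or GluK2(Q), passaged no more than 20 times. Ca2+ influx is read as fluorescence, with concanavalin A present. Test compound is added in a first run, then L-glutamate plus antagonist in a second run (final glutamate 30 μM for GluK1, 10 μM for GluK2). IC50 values are converted to KB. Means ± s.e.m.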

[3] = target: Glutamate NMDA receptor; Grin1/Grin2c (Rattus norvegicus, UniProt P35439+Q00961); assay: Antagonist activity rat recombinant GluN1/GluN2C receptor expressed in Xenopus laevis oocytes assessed as inhibition of glutamate-induced response by two-electrode voltage-clamp electrophysiology assay; assay type: functional, cell-based, Oocyte; details: read-out: Ki(app)
Outline: (§2)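 Two-electrode voltage clamp of oocytes expressing rat GluN1a with the given GluN2 subunit, held at −60 mV in buffer of 116 mM NaCl, 2 mM KCl, 0.3 mM BaCl2, 5 mM HEPES, pH 7.4. Response is the steady plateau to bath-applied 10 μM L-glutamate plus 10 μM glycine. IC50 converted to apparent Ki via Ki = IC50/(1 + [agonist]/EC50). Means ± s.e.m.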

[4] = species: Rattus norvegicus; assay: Selectivity ratio of Ki(app) for rat recombinant GluN1/GluN2C receptor to Ki(app) for rat recombinant GluN1/GluN2D receptor
Outline: (§3)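 Rat GluN1a is co-expressed with GluN2A, 2B, 2C or 2D in Xenopus oocytes and recorded by two-electrode voltage clamp at −60 mV. Buffer is 116 mM NaCl, 2 mM KCl, 0.3 mM BaCl2, 5 mM HEPES, pH 7.4. The plateau response to bath-applied 10 μM L-glutamate plus 10 μM glycine is measured. Apparent Ki is IC50/(1+[agonist]/EC50).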

[5] = target: Glutamate NMDA receptor; Grin1/Grin2b (Rattus norvegicus, UniProt P35439+Q00960); assay: Antagonist activity rat recombinant GluN1/GluN2B receptor expressed in Xenopus laevis oocytes assessed as inhibition of glutamate-induced response by two-electrode voltage-clamp electrophysiology assay; assay type: functional, cell-based, Oocyte; details: read-out: Ki(app); outline: as §2
[6] = species: Rattus norvegicus; assay: Selectivity ratio of Ki(app) for rat recombinant GluN1/GluN2A receptor to Ki(app) for rat recombinant GluN1/GluN2D receptor
[7] = test system: Kainate receptors (Rattus norvegicus); assay: Displacement of [3H]-Kainate from native kainate receptors in rat brain homogenate; details: concentration not given here
[8] = target: Glutamate NMDA receptor; Grin1/Grin2a (Rattus norvegicus, UniProt P35439+Q00959); assay: Antagonist activity at rat recombinant GluN1/GluN2A receptor expressed in Xenopus laevis oocytes assessed as inhibition of glutamate-induced response by two-electrode voltage-clamp electrophysiology assay; assay type: functional, cell-based, Oocyte; details: read-out: Ki(app)
[9] = species: Rattus norvegicus; assay: Selectivity ratio of Ki(app) for rat recombinant GluN1/GluN2B receptor to Ki(app) for rat recombinant GluN1/GluN2D receptor; outline: as §3
[10] = target: Glutamate receptor ionotropic, kainate 2 (Homo sapiens, UniProt Q13002); assay: Antagonist activity at human recombinant GluK2 receptor expressed in human HEK293 cells assessed as inhibition of glutamate-stimulated calcium influx by fluorescence assay; assay type: functional, cell-based; outline: as §1
[11] = Selectivity ratio of Kb for human recombinant GluK1 receptor to Ki(app) for rat recombinant GluN1/GluN2D receptor
[12] = Solubility of the compound in water at >100 uM; assay type: physicochemical; details: buffer
[13] = target: Ionotropic glutamate receptor NMDA 1/2D (Rattus norvegicus) (UniProt P35439+Q62645); assay: Antagonist activity rat recombinant GluN1/GluN2D receptor expressed in Xenopus laevis oocytes assessed as inhibition of glutamate-induced response at 100 uM by two-electrode voltage-clamp electrophysiology assay; assay type: functional, cell-based; details: Oocyte
Outline: (§4)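 Rat GluN1a co-expressed with GluN2A, 2B, 2C or 2D in Xenopus oocytes. Two-electrode voltage clamp at −60 mV in buffer of 116 mM NaCl, 2 mM KCl, 0.3 mM BaCl2, 5 mM HEPES, pH 7.4. Response is the steady plateau evoked by bath-applied 10 μM L-glutamate plus 10 μM glycine. Read-out is percent antagonism by 100 μM test compound.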

[14] = target: Glutamate NMDA receptor; Grin1/Grin2c (Rattus norvegicus) (UniProt P35439+Q00961); assay: Antagonist activity rat recombinant GluN1/GluN2C receptor expressed in Xenopus laevis oocytes assessed as inhibition of glutamate-induced response at 100 uM by two-electrode voltage-clamp electrophysiology assay; assay type: functional, cell-based; details: Oocyte; outline: as §4
[15] = target: Glutamate NMDA receptor; Grin1/Grin2a (Rattus norvegicus) (UniProt P35439+Q00959); assay: Antagonist activity at rat recombinant GluN1/GluN2A receptor expressed in Xenopus laevis oocytes assessed as inhibition of glutamate-induced response at 100 uM by two-electrode voltage-clamp electrophysiology assay; assay type: functional, cell-based; details: Oocyte; outline: as §4
[16] = target: Glutamate NMDA receptor; Grin1/Grin2b (Rattus norvegicus) (UniProt P35439+Q00960); assay: Antagonist activity rat recombinant GluN1/GluN2B receptor expressed in Xenopus laevis oocytes assessed as inhibition of glutamate-induced response at 100 uM by two-electrode voltage-clamp electrophysiology assay; assay type: functional, cell-based; details: Oocyte; outline: as §4

Glutamate receptor ionotropic, kainate 1, sequence (P39086 whole entry): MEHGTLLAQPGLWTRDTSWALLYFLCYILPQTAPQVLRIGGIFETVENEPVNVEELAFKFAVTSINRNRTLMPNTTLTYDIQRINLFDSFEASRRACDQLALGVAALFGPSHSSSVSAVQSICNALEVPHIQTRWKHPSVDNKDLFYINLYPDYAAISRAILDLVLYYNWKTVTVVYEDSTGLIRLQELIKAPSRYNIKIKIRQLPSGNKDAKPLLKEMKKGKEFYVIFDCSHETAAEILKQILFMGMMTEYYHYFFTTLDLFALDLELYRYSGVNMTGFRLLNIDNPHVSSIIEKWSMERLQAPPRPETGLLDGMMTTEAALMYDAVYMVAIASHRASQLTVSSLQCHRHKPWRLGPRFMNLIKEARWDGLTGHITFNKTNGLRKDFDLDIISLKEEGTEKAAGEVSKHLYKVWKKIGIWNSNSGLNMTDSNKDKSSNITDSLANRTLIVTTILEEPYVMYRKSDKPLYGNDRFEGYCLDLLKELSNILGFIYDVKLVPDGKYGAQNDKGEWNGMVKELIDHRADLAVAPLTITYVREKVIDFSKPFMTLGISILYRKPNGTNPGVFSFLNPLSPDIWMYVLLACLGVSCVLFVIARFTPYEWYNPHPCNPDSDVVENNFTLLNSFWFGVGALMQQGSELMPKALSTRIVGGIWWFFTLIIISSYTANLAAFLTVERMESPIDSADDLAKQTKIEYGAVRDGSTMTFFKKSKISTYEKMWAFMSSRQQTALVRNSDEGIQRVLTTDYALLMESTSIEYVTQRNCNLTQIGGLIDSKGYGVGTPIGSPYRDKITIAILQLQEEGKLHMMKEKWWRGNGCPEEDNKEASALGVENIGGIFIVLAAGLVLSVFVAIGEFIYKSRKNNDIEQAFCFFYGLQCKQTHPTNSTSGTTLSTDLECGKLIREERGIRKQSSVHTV
Glutamate receptor ionotropic, kainate 2, sequence (Q13002 whole entry): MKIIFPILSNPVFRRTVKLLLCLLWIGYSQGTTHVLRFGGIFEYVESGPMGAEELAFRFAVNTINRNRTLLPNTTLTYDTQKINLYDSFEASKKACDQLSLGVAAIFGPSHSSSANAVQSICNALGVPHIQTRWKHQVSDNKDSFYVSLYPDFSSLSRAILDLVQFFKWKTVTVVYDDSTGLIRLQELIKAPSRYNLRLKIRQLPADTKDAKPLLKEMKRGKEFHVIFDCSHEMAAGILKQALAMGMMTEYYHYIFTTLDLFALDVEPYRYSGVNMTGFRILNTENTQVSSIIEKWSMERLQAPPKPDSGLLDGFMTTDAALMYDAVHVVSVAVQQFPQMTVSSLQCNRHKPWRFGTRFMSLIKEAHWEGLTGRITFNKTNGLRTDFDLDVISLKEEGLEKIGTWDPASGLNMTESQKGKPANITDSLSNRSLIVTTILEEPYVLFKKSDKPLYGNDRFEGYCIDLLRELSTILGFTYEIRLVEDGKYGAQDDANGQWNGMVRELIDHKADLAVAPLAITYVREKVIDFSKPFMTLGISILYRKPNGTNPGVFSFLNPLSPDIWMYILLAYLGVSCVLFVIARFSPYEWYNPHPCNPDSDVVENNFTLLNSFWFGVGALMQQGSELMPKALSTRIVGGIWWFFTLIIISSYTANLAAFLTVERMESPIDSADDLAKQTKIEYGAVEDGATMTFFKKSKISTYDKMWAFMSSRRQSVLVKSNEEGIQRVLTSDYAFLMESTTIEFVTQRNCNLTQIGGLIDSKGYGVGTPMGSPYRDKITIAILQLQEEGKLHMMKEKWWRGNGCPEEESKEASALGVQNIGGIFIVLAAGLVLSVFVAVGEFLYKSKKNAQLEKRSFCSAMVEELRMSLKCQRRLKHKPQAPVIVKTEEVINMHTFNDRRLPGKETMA

| Compound | Ki [1] | Kb [2] | Ki [3] | Ki [5] | Ki [8] | Kb [10] | further results |
| --- | --- | --- | --- | --- | --- | --- | --- |
| O=C(O)[C@H]1NCCN(S(=O)(=O)c2ccc(-c3ccccc3)cc2)[C@H]1C(=O)O | 10.9 µM | > 100 µM |  |  |  |  |  |
| O=C(O)[C@H]1NCCN(C(=O)c2ccc3ccc4ccccc4c3c2)[C@H]1C(=O)O | 2.4 µM | 14.2 µM | 5.2 µM | 17.2 µM | 22 µM | > 100 µM | Ratio Ki(app) [4]: 2; Ratio Ki(app) [6]: 10; inhibition [7]: 10%; Ratio Ki(app) [9]: 7 |
| O=C(O)[C@H]1NCCN(C(=O)c2ccc3c(c2)CCc2cc(Br)ccc2-3)[C@H]1C(=O)O | 1 µM | 11.5 µM |  |  |  |  |  |
| O=C(O)[C@H]1NCCN(C(=O)c2ccc3c(ccc4cc(Br)ccc43)c2)[C@H]1C(=O)O | 0.15 µM | 8 µM |  |  |  | > 100 µM |  |
| O=C(O)[C@H]1NCCN(Cc2ccc3c(ccc4ccccc43)c2)[C@H]1C(=O)O | 3.2 µM | 39 µM |  |  |  |  |  |
| O=C(O)[C@@H]1[C@H](C(=O)O)NCCN1C(=O)c1ccc2c(ccc3ccccc32)c1 | 0.09 µM | 3 µM | 0.07 µM | 0.22 µM | 0.21 µM | > 100 µM | Ratio [11]: 30 |
| O=C(O)[C@H]1NCCN(C(=O)c2ccc3c(c2)CCc2ccccc2-3)[C@H]1C(=O)O | 0.57 µM | 14.1 µM |  |  |  | > 100 µM |  |
| O=C(O)[C@H]1NCCN(C(=O)c2ccc(-c3ccccc3)cc2)[C@H]1C(=O)O | 4.3 µM | 9.8 µM |  |  |  | > 100 µM |  |
| O=C(O)[C@H]1NCCN(C(=O)c2ccc3ccccc3c2)[C@H]1C(=O)O |  | 45.6 µM |  |  |  |  |  |
| O=C(O)C1NCCN(C(=O)c2ccc3c(ccc4ccccc43)c2)C1C(=O)O (racemic) [listing 1 of 2 here] | 0.13 µM |  | 0.1 µM | 0.31 µM | 0.55 µM |  |  |
| O=C(O)[C@@H]1NCCN(C(=O)c2ccc3c(ccc4ccccc43)c2)[C@H]1C(=O)O (racemic) | 6 µM | 59.2 µM |  |  |  |  |  |
| O=C(O)C1NCCN(C(=O)c2ccc3c(ccc4ccccc43)c2)C1C(=O)O (racemic) [listing 2 of 2 here] |  | 7.5 µM |  |  |  | > 100 µM |  |
| O=C(O)[C@H]1NCCN(C(=O)c2ccc3cc(F)ccc3c2)[C@H]1C(=O)O (relative stereo) | 5.1 µM | 52.9 µM | 3.6 µM | 12.3 µM | 7.4 µM |  |  |
| O=C(O)[C@H]1NCCN(C(=O)c2ccc3cc(Br)ccc3c2)[C@H]1C(=O)O (relative stereo) | 2.2 µM | 16.2 µM | 2.1 µM | 2.7 µM | 4.1 µM |  |  |
| O=C(O)[C@H]1NCCN(C(=O)c2ccc3cc(I)ccc3c2)[C@H]1C(=O)O (relative stereo) | 1.6 µM | 7.5 µM | 1.8 µM | 1.3 µM | 3 µM | > 100 µM |  |
| O=C(O)[C@H]1NCCN(C(=O)c2ccc3cc(-c4ccccc4)ccc3c2)[C@H]1C(=O)O (relative stereo) | 2.4 µM | 5.8 µM | 5.1 µM | > 100 µM | > 100 µM | > 100 µM | solubility [12]: Insoluble |
| O=C(O)[C@H]1NCCN(C(=O)CCc2ccc3ccccc3c2)[C@H]1C(=O)O (relative stereo) | 2.7 µM | 67.8 µM | 4.1 µM | 2.3 µM | 5.1 µM |  |  |
| O=C(O)c1ccc2cc(C(=O)N3CCN[C@H](C(=O)O)[C@@H]3C(=O)O)ccc2c1 (relative stereo) | > 100 µM | 59.7 µM | > 100 µM | > 100 µM | > 100 µM |  | inhibition [13]: < 5%; inhibition [14]: < 5%; inhibition [15]: < 5%; inhibition [16]: < 5% |
| O=C(O)c1ccc(-c2ccc(C(=O)N3CCN[C@H](C(=O)O)[C@@H]3C(=O)O)cc2)cc1 (relative stereo) |  | 51.5 µM | > 100 µM | > 100 µM |  |  | inhibition [14]: < 15%; solubility [12]: Insoluble; inhibition [16]: < 15% |
| O=C(O)[C@H]1NCCN(C(=O)c2ccc(C#Cc3ccccc3)cc2)[C@H]1C(=O)O (relative stereo) | 10.5 µM |  | 21.4 µM | 24.1 µM | 138 µM | > 100 µM |  |
| O=C(O)[C@H]1NCCN(C(=O)c2ccc(/N=N/c3ccccc3)cc2)[C@H]1C(=O)O (relative stereo) | 10.8 µM |  | 28 µM | 12.9 µM | 99.3 µM | > 100 µM |  |
| O=C(O)[C@H]1NCCN(C(=O)c2ccc(CCc3ccccc3)cc2)[C@H]1C(=O)O (relative stereo) | > 100 µM | 16.7 µM | > 100 µM | > 100 µM | > 100 µM |  | inhibition [13]: 10.2%; inhibition [14]: 29.1%; inhibition [15]: 11.5%; inhibition [16]: > 5% |
| O=C(O)[C@H]1NCCN(C(=O)c2ccc3cc(Cl)c4ccccc4c3c2)[C@H]1C(=O)O (relative stereo) | 1.7 µM | 21.8 µM | 3.2 µM | 15.2 µM | 7.2 µM |  |  |
| O=C(O)[C@H]1NCCN(C(=O)c2ccc3cc(Br)c4ccccc4c3c2)[C@H]1C(=O)O (relative stereo) | 1.2 µM | 12.8 µM | 2.8 µM | 8 µM | 11.5 µM | > 100 µM | Ratio Ki(app) [4]: 2; Ratio Ki(app) [6]: 10; inhibition [7]: 10%; Ratio Ki(app) [9]: 7; Ratio [11]: 9 |
| O=C(O)[C@H]1NCCN(C(=O)c2ccc3cc4ccccc4cc3c2)[C@H]1C(=O)O (relative stereo) | 2.5 µM | 14.4 µM | 3.4 µM | 5.2 µM | 10.5 µM | > 100 µM |  |
| O=C(O)C1NCCN(C(=O)c2ccc3c(ccc4ccccc43)c2)C1C(=O)O (single isomer, unassigned; (+)) |  | 82 µM |  |  |  |  |  |
